Shown are actives, neighbours in structure and some others; about 2.5% of the full set was active somewhere.
SENP6 inh: SENP6 protease inhibitors, primary screen, biochemical, luminescence, uHTS; Recombinant SENP6 catalytic domain, aminoluciferin luminescence; inhibition, % at 10 µM; 1.8% of 330,000 active;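 active = inhibition above about 50% at the single tested dose, limit read from the data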;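 note: plate controls were DMSO wells with enzyme for no effect and DMSO wells lacking enzyme for full effect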
Target sequence (Q9GZR1 628-1112 limits assumed): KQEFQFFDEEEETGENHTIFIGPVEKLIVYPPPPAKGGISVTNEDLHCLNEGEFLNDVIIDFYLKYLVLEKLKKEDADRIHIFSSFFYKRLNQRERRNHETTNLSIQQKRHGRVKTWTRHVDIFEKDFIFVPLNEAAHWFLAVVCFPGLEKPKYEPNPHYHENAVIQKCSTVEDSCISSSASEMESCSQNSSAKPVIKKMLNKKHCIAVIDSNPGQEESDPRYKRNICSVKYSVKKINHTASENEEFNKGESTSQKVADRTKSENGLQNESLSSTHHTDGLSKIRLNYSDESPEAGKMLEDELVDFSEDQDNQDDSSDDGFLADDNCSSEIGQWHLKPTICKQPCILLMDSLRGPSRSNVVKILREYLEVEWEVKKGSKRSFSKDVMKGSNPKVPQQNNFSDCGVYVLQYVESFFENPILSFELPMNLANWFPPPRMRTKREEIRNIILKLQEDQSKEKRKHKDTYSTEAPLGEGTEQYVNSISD
SENP1 FRET inh: human SENP1 catalytic domain inhibitors, primary screen, biochemical, FRET, uHTS. recombinant SENP1 catalytic domain, CyPet-SUMO1-YPet FRET cleavage. inhibition, % at 10 µM. Sentrin-specific protease 1 (Homo sapiens), Q9P0U3. AID 624204, 2012. 0.21% of 360,000 active;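 active = inhibition at least 30% at 10 µM, raw YFP signal under a set limit, fluorescence ratio 0.5 to 1.5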;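 note: 0% = enzyme with DMSO and 100% = no enzyme wells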
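Material: hSENP1 catalytic domain, recombinant; medium: Tris pH 8 with BME, BSA, NP40 and catalase; compound: single concentration of 10 µM compound, 0.5% DMSO final; technique: FRET read of cyan and yellow fluorescence; timing: 50 min enzyme reaction, room temperature, light-protected; reagent: SFCypet-SUMO1-SFYpet substrate at 25 nM; control set: no-enzyme low, enzyme-DMSO high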
SENP7 block: SENP7 protease inhibitors, primary screen, biochemical, luminescence, uHTS | Sentrin-specific protease 7 (Homo sapiens), Q9BQF6 | recombinant SENP7, Z-RLRGG-aminoluciferin luminescence, 40 min | inhibition, % at 5 µM | 1.5% of 330,000 active | AID 434973, 2010;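 active = inhibition above about 50% at the single test dose, limit read from the data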;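 note: plate controls were DMSO with enzyme for no effect and no enzyme buffer wells for full effect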
SENP8 block-1: human SENP8 protease inhibitors, primary screen, biochemical, fluorescence, Nedd8 protein substrate, uHTS; Sentrin-specific protease 8 (Homo sapiens), Q96LD8; recombinant SENP8; AID 602440, 2012; inhibition, % at 20 µM; 0.64% of 360,000 active; in the data active = inhibition mostly above about 40%, no sharp cut-off; inactive = mostly below about 27%
Target sequence (Q96LD8 whole entry, looked up): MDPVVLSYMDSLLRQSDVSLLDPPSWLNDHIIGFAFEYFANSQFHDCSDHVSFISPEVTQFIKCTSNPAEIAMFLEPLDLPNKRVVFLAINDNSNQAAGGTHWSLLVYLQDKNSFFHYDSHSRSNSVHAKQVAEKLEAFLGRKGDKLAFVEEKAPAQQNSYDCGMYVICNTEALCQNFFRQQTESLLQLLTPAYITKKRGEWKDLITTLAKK
SENP8 block-2: SENP8 protease inhibitors, primary screen, biochemical, luminescence. Sentrin-specific protease 8 (Homo sapiens), Q96LD8. purified SENP8, Z-RLRGG-aminoluciferin cleavage. inhibition, % at 10 µM. 1.2% of 330,000 active. AID 2540, 2010; in the data active = inhibition above about 50%
SENP8 confirm: SENP8 protease inhibitors, retest, confirmation, biochemical, luminescence, single concentration; 40% of 6,200 active; shares compounds with SENP7 block; Recombinant SENP8, Z-RLRGG-aminoluciferin luminescence, 60 min; inhibition, % at 12.5 µM;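 active = mean inhibition across replicates above about 50%, limit read from the data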
SENP6 confirm: SENP6 protease inhibitors, confirmation, biochemical, luminescence, single concentration; shares compounds with SENP7 block; recombinant SENP6, Z-RLRGG-aminoluciferin luminescence; inhibition, % at 12.5 µM; 58% of 6,200 active; AID 488915, 2010
SENP7 confirm: SENP7 protease inhibitors, retest, confirmation, biochemical, luminescence, single concentration | recombinant SENP7, Z-RLRGG-aminoluciferin luminescence, 40 min | AID 488917, 2010 | shares compounds with SENP7 block | 69% of 6,200 active | inhibition, % at 12.5 µM
Casp3 SENP sel: caspase-3 protease inhibitors, confirmation, selectivity assay for SENP inhibitor project, biochemical, single concentration. shares compounds with SENP7 block. purified caspase-3, Z-DEVD-aminoluciferin luminescence, 60 min. inhibition, % at 12.5 µM. 60% of 6,200 active. AID 488918, 2010;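 active = mean inhibition above about 50%, limit read from the data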;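 note: plate controls were enzyme with DMSO for no effect and wells without caspase-3 for full effect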
SENP luc ctr: counter-screen for SENP inhibitors: luminescence interference; shares compounds with SENP7 block; Pre-incubated SENP8/Z-RLRGG-aminoluciferin, luciferase luminescence interference; inhibition, % at 12.5 µM; 39% of 6,200 active; AID 488919;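 active = mean inhibition above about 50% when retested at one dose, limit read from the data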;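 note: plate controls were DMSO wells with completed reaction for no effect and substrate without enzyme for full effect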
Starred values were filed as active, the others as inactive; nt = no result shown.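 Rule for the calls, unless noted: active = mean inhibition above about 50% in the one-dose retest (limit read from the data); inactive = the rest.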

SMILES | SENP6 inh | SENP1 FRET inh | SENP7 block | SENP8 block-1 | SENP8 block-2 | SENP8 confirm | SENP6 confirm | SENP7 confirm | Casp3 SENP sel | SENP luc ctr
CCCSc1nc(N)nc2c1ncn2C1OC(CO)C(O)C1O (centres undefined) | nt | 0.4 | nt | -50.0 | nt | nt | nt | nt | nt | nt
CCN1C(=O)CC(c2ccc(OC(C)C)cc2)C1=O (centres undefined) | -28.4 | 8.1 | -4.3 | 8.6 | -13.3 | nt | nt | nt | nt | nt
CN1C(=O)N(CC(=O)Nc2sccc2C(N)=O)C(=O)C12CCCCC2 | 10.2 | -8.4 | -7.8 | -21.2 | -9.7 | nt | nt | nt | nt | nt
Brc1ccccc1-n1nnc(-c2nccs2)n1 | 61.3* | 2.2 | 55.7* | 16.1 | 54.6* | 45.9 | 44.7 | 78.9* | 66.2* | 65.4*
COc1ccc(S(=O)(=O)N2CCN(c3ncccn3)CC2)cc1[N+](=O)[O-] | -34.1 | 1.1 | -8.7 | 11.6 | -9.2 | nt | nt | nt | nt | nt
CC(C)(C)c1ccc(C(=O)NCCOc2ccccc2)cc1 | 56.5* | 0.4 | 54.1* | 5.1 | 37.9 | -5.2 | 35.7 | 79.8* | nt | -0.8
COc1ccc(-c2cn3cc(C)ccc3n2)cc1F | 76.5* | 1.2 | 78.3* | -408.1 | 69.3* | 10.6 | 73.5* | 89.9* | 79.6* | 32.3
CCN1C(=O)CSC1=Nc1ccc(C(=O)OC)cc1 | nt | 1.0 | nt | 11.7 | nt | nt | nt | nt | nt | nt
O=C(NCCN1CCc2ccccc2C1)Nc1ccc(F)cc1 | -3.8 | -3.9 | -12.4 | 26.1 | -12.8 | nt | nt | nt | nt | nt
COc1ccc(-c2cc(-c3ccc(C)cc3)n[nH]2)c(O)c1 | 58.0* | 0.6 | 37.3 | 7.4 | 32.8 | 48.7 | 42.4 | 71.6* | 13.6 | 31.7
Cc1cc(OCC(O)CN(C)C(=O)C(C)Oc2ccccc2)ccc1Cl (centres undefined) | -9.1 | 1.7 | -3.9 | 16.6 | -16.1 | nt | nt | nt | nt | nt
Cc1cccc(NC(=S)NNc2cccc(Cl)c2)c1 | -20.8 | 1.0 | 2.0 | -1.0 | -8.8 | nt | nt | nt | nt | nt
CCCS(=O)(=O)NC(=O)C1(C)CCN(C(=O)c2ccc(OC)cc2OC)C1 (centres undefined) | nt | 1.6 | nt | 24.7 | nt | nt | nt | nt | nt | nt
CCCc1ccc(OCc2ccc(C(=O)NN)o2)c(OC)c1 | -1.4 | 1.8 | -4.8 | 20.2 | 0.0 | nt | nt | nt | nt | nt
O=S1(=O)CC(O)C(O)CS1 (centres undefined) | nt | -1.5 | nt | 5.1 | nt | nt | nt | nt | nt | nt
COc1ccccc1N(/N=C1\Sc2ccccc2C1=O)C(C)=O | 91.7* | 2.5 | 29.4 | 30.8 | 78.8* | 7.8 | 82.6* | 66.3* | 22.8 | 14.9
Cc1ccc(O)c(CNc2cccc3cccnc23)c1 | -3.7 | -6.0 | 65.5* | -8.2 | 84.1* | -2.0 | 21.3 | 15.9 | 5.0 | 3.5
Cc1cn([C@H]2C[C@H](O)[C@@H](CCC(=O)NCCc3ccc4ccccc4c3)O2)c(=O)[nH]c1=O | nt | -2.6 | nt | 22.1 | nt | nt | nt | nt | nt | nt
Cc1c(O)ccc(/C=N/Nc2ncccc2[N+](=O)[O-])c1O | 97.1* | 2.1 | 100.3* | 27.1 | 96.2* | 67.0* | 77.0* | 102.3* | 75.0* | 25.2
Cc1cc(C(=O)Nc2cccc(C(=O)O)c2)c(C)o1 | 89.8* | 0.4 | 83.8* | 13.4 | 68.4* | -7.9 | 80.9* | 97.8* | 49.3 | 88.3*
CC(C)(C)c1cc(C(=O)N/N=C/c2ccc(-c3ccccc3[N+](=O)[O-])o2)n[nH]1 | 52.3* | -8.4 | 22.0 | 30.3 | 42.9 | -6.1 | 3.2 | -6.2 | -11.9 | -5.7
Cc1ccc(S(=O)(=O)CC(=O)N2CC(C)OC(C)C2)cc1 (centres undefined) | -8.6 | 0.8 | -1.5 | 1.5 | 1.5 | nt | nt | nt | nt | nt
CCOc1ccc(Cl)cc1-c1cc(C(=O)NC2CCCCC2)[nH]n1 | nt | -0.4 | nt | 11.3 | nt | nt | nt | nt | nt | nt
O=C(O)c1cccc(COc2cccc3ccccc23)c1 | 97.2* | 0.4 | 95.9* | 17.3 | 97.1* | 98.2* | 100.1* | 103.0* | 84.5* | 98.8*
S=c1[nH]ncn1/N=C/c1ccco1 | nt | 0.3 | nt | 3.1 | nt | nt | nt | nt | nt | nt
SMILES | SENP6 inh | SENP1 FRET inh | SENP7 block | SENP8 block-1 | SENP8 block-2 | SENP8 confirm | SENP6 confirm | SENP7 confirm | Casp3 SENP sel | SENP luc ctr
C/C(=N\Nc1ccccc1C(=O)O)c1ccncc1 | 71.7* | 0.2 | 52.0* | 4.8 | 52.4* | 64.6* | 60.5* | 87.9* | 82.1* | 68.5*
Cc1cc(C(F)(F)F)nc(-n2cc(-c3cccc(N)c3)nn2)n1 | 12.8 | 2.2 | -2.0 | -2.1 | 3.3 | nt | nt | nt | nt | nt
O=C(NCCN1CCN(C(=O)c2ccc(F)cc2)CC1)C(=O)NCc1ccccc1 | -17.5 | 0.9 | 1.1 | 26.1 | 3.0 | nt | nt | nt | nt | nt
O=C(CC1CCC1)Nc1cccc2c([N+](=O)[O-])cccc12 | -12.8 | 4.7 | 6.9 | 32.0 | -8.1 | nt | nt | nt | nt | nt
CC(NC(=O)C12CC3CC(CC(C3)C1)C2)c1ccc(F)cc1 (centres undefined) | -3.2 | 0.2 | -8.3 | 7.9 | -5.7 | nt | nt | nt | nt | nt
CN(C)c1ccc(/C=C2\CCCCC2=O)cc1 | 61.6* | -79.2 | 63.2* | -24.1 | 48.0 | 46.4 | 62.2* | 81.2* | 60.5* | 28.6
Cn1c(=O)c2c(SCc3ccccc3)nc(C3CC3)nc2n(C)c1=O | 49.8 | -1.2 | 68.3* | 18.4 | 10.0 | 6.7 | 21.9 | 24.8 | 29.5 | 3.4
O=C(CCc1nc2ccccc2s1)NC1CCOC1=O (centres undefined) | 60.9* | 0.6 | 1.0 | 11.9 | 2.3 | 9.0 | 5.7 | -8.4 | 2.4 | 0.2
COc1cccc(NC(=O)CC(=O)c2ccc([N+](=O)[O-])cc2)c1 | 71.2* | 2.4 | 58.0* | 22.2 | 68.7* | 82.4* | 79.7* | 93.1* | 72.3* | 73.9*
O=C(N/N=C/c1cc2c(cc1Cl)OCO2)c1ccccn1 | 65.8* | 0.7 | 2.1 | -257.9 | 46.5 | 0.0 | -5.7 | 1.6 | 51.9* | 9.0
CN(C)c1ccc(/C=N\NC(=O)c2cccc3cc[nH]c23)cc1 | 85.9* | -30.6 | 84.5* | -429.9 | 76.2* | 84.0* | 81.9* | 94.7* | 79.5* | 63.8*
